Reference: PMC2141641 (The Journal of Cell Biology, 1997)

How the values were obtained:
[1] = system: CD36–GST fusion protein FP298-439; parameters: species or system human; conditions: 125I–TSP-1 20 μg/ml; equal to binding in the presence of 5 mM EDTA; n = 5
Summary of the method: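 GST–CD36 fusion protein was coated overnight at 4°C at 10 μg/ml in carbonate buffer, pH 9.8 (200–280 ng/well). Wells were washed with TBS-T and blocked with TBS-T/0.5% BSA. 125I–TSP-1 (20 μg/ml; 0.5–1 mCi/mg) in TBS-T was incubated 2 h at 22°C. Wells were washed and bound counts measured by gamma counting. 5 mM EDTA defined nonspecific binding.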

[2] = system: Bovine adrenal capillary endothelial cells (BCECs); experiment: Endothelial cell migration assay, BCECs; type: cell-based; conditions: TSP-1 2 nM; fusion protein preincubated 2 h at 4°C; migration 4 h at 37°C
Summary of the method: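 Bovine adrenal capillary cells (DME, 10% donor calf serum, 1% endothelial mitogen; passage 15) were starved overnight in DME/0.1% BSA. 3 × 10^4 cells/well were attached 2 h at 37°C to a gelatinized membrane in an inverted Boyden chamber, then reinverted. GST–CD36 fusion proteins were preincubated with 2 nM TSP-1, warmed to room temperature, and added to the top wells. Migration to bFGF ran 4 h at 37°C. Migrated cells/10 high-power fields counted; normalized to bFGF minus background.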

[3] = system: TSP-1; conditions: ref Pearce et al., 1995; cited from earlier work

TSP-1 binding to immobilized fusion protein (in words) [1]: only background binding
B1: FP298-439: control fusion protein unable to bind TSP-1 spanning CD36 amino acids 298–439 (protein)
chain: KAFASPVENPDNYCFCTEKIISKNCTSYGVLDISKCKEGRPVYISLPHFLYASPDVSEPIDGLNPNEEEHRTYLDIEPITGFTLQFAKRLQVNLLVKPSEKIQVLKNLKRNYIVPILWLNETGTIGDEKANMFRSQVTGKIN
modifications: left off: GST, end not stated, kept
block of TSP-1 inhibition of bFGF-induced migration [2]: ineffective | binding of fusion protein to TSP-1 [3]: unable to bind TSP-1
